Source: ChEMBL document CHEMBL1125821, “Pyrimido[5,4-b]indole derivatives. 1. A new class of potent and selective alpha 1 adrenoceptor ligands” (J Med Chem, 1991)

Key:
[1] = target: T1, Alpha-1A adrenergic receptor (Rattus norvegicus, UniProt P43140); assay: Binding affinity for Alpha-1 adrenergic receptor measured by displacing [3H]prazosin from rat cortical membranes
T1 sequence (P43140 whole entry): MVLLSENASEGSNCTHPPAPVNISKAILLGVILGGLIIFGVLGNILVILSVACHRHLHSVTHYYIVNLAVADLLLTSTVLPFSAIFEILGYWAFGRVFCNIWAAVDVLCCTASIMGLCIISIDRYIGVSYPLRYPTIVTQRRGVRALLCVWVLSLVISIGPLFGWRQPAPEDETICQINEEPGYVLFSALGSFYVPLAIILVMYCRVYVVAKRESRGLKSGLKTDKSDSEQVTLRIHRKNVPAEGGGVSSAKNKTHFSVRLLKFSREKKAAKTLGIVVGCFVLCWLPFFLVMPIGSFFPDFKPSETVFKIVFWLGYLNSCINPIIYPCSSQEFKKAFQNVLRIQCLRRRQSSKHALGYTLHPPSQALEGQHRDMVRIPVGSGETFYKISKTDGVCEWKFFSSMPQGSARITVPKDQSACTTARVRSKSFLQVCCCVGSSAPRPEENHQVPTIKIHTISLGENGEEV
Method in brief: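 Rat cortex membranes labelled with 0.4 nM [3H]prazosin; 10 μM phentolamine defined nonspecific binding. Incubation with competing drugs 45–60 min at 37 °C, then vacuum filtration on glass-fiber filters with ice-chilled buffer wash. IC50 by nonlinear curve fitting (three to seven experiments); Ki via Cheng–Prusoff using KD 0.1 nM for [3H]prazosin.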

[2] = target: T2, Adrenergic receptor alpha-2 (Homo sapiens, UniProt P08913+P18825+P18089); assay: Binding affinity towards Alpha-2 adrenergic receptor in human platelet membranes using [3H]yohimbine; format: cell membranes
T2 sequence (P08913 whole entry): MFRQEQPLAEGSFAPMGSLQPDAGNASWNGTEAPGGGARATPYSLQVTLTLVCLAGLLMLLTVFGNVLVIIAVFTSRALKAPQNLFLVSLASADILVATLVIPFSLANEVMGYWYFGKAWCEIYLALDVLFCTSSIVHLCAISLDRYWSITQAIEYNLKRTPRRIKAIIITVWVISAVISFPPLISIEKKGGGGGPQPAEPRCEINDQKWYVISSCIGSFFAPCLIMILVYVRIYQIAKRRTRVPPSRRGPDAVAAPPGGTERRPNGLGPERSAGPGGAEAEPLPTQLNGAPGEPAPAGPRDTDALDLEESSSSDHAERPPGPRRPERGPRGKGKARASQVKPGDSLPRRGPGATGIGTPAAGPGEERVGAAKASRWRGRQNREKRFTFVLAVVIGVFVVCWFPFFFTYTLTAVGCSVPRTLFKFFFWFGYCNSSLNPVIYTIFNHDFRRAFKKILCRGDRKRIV
T2 sequence (P18825 whole entry): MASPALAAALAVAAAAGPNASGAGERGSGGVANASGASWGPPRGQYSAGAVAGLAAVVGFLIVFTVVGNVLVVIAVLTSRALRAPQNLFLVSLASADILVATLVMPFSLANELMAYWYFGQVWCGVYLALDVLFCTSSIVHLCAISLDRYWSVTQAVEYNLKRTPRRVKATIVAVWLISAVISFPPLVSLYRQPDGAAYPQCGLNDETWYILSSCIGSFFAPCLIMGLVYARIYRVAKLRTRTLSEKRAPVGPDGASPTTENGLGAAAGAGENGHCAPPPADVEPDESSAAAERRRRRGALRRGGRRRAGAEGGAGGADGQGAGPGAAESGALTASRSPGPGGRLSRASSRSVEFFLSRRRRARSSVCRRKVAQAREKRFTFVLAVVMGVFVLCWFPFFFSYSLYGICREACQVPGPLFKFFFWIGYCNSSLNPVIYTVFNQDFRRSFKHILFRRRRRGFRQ
T2 sequence (P18089 whole entry): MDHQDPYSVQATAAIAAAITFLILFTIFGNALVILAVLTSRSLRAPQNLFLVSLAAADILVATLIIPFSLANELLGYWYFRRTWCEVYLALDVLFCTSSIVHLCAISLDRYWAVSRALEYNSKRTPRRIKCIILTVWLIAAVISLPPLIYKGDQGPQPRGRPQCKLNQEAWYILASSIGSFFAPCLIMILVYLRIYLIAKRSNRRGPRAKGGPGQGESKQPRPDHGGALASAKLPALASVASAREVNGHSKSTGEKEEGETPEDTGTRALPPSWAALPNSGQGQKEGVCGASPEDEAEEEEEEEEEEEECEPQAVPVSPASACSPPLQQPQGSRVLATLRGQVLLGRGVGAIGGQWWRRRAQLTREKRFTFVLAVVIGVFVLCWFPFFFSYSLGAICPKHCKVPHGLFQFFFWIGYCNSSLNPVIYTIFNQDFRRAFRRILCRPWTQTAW
Method in brief: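 Human platelet membranes, [3H]yohimbine 3.5 nM; nonspecific binding defined by 100 μM phentolamine. Competition run 45–60 min at 37 °C, stopped by rapid vacuum filtration over glass-fiber filters and ice-chilled buffer washes. IC50 by nonlinear regression, mean of three to seven experiments; converted to Ki with the Cheng–Prusoff equation.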

[3] = target: Beta-2 adrenergic receptor (Homo sapiens, UniProt P07550); assay: Binding affinity towards Beta-2 adrenergic receptor in human peripheral mononuclear leukocyte membranes using [125I]pindolol
Beta-2 adrenergic receptor, sequence (P07550 whole entry): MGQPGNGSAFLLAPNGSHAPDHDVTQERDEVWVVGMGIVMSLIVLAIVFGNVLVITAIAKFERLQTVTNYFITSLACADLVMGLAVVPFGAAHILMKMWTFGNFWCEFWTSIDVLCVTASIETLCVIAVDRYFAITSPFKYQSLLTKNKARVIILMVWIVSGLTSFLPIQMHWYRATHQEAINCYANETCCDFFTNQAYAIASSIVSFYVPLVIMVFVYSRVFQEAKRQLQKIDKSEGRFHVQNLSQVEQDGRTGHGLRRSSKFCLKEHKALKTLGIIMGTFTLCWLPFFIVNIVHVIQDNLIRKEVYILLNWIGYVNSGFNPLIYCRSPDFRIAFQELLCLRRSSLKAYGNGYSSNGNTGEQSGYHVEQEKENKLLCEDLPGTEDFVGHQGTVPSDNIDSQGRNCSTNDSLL
Method in brief: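 Membranes from human peripheral blood mononuclear leukocytes bound [125I]pindolol (100 pM); 1 μM (-)-propranolol gave nonspecific binding. 45–60 min at 37 °C with or without competitors, then rapid filtration through glass-fiber filters and ice-cold buffer wash. IC50 from nonlinear fitting over three to seven experiments; Ki by Cheng–Prusoff.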

[4] = target: T3, 5-hydroxytryptamine receptor 1A (Rattus norvegicus, UniProt P19327); assay: Binding affinity for 5-hydroxytryptamine 1A receptor measured by displacing [3H]8-OH-DPAT from rat cortical membranes
T3 sequence (P19327 whole entry): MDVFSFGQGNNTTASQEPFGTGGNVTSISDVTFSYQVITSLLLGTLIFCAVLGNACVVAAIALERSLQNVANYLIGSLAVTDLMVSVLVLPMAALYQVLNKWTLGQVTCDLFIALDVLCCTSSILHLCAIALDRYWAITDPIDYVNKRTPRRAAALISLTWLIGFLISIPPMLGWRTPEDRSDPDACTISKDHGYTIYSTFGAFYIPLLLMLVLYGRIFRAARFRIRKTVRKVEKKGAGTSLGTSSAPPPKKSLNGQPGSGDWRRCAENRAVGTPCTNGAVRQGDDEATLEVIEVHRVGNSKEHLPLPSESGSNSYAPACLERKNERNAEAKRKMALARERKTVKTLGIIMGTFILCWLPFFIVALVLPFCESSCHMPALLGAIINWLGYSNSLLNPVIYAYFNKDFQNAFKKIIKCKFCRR
Method in brief: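 Rat hippocampus or cortex membranes; 1 nM [3H]-8-OH-DPAT; nonspecific binding set with 1 μM serotonin. Incubated with competing drug 45–60 min at 37 °C in buffer, then vacuum-filtered on glass-fiber filters and washed with ice-cold buffer. IC50 from nonlinear fit of competition curves, mean of 3–7 experiments. Ki by Cheng–Prusoff.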

[5] = target: T1, Alpha-1A adrenergic receptor; assay: Binding affinity measured for alpha-1 adrenergic receptor by displacement of [3H]prazosin from rat cortical membranes; format: cell membranes, Membrane
[6] = target: T3, 5-hydroxytryptamine receptor 1A

`COc1ccccc1N1CCN(CCn2c(=O)[nH]c3c([nH]c4ccccc43)c2=O)CC1` was tested, and the Ki [1] was 0.00021 µM, the Ki [2] was “>= 1000 nM” and the Ki [3] was over 100 µM. For the same molecule, the Ki [4] was 0.05 µM.

`CCN(CC)CCn1c(=O)[nH]c2c([nH]c3ccccc32)c1=O` showed a Ki [5] of over 100 µM.

Work on `O=c1[nH]c2c([nH]c3ccccc32)c(=O)n1CCN1CCN(c2ccccc2)CC1` yielded a Ki [1] of 0.0018 µM, a Ki [2] of over 100 µM and a Ki [3] of over 100 µM. For the same molecule, the Ki [4] was over 100 µM.

With `COc1ccc(N2CCN(CCn3c(=O)[nH]c4c([nH]c5ccccc54)c3=O)CC2)cc1` the Ki [1] was over 5 µM, the Ki [2] was over 100 µM and the Ki [3] was over 100 µM. The Ki [4] was over 100 µM.

In the case of `CN(C)CCn1c(=O)[nH]c2c([nH]c3ccccc32)c1=O`, the Ki [5] is reported as over 100 µM.

`CN(C)CCCn1c(=O)[nH]c2c([nH]c3ccccc32)c1=O` gave a Ki [5] of over 100 µM.

In the case of `COc1ccccc1N1CCN(CCn2c(=O)c3c(c4ccccc4n3C)n(C)c2=O)CC1`, the Ki [1] is reported as 0.00032 µM, the Ki [2] is reported as 2.215 µM and the Ki [4] is reported as 0.0015 µM.

Molecule `O=c1[nH]c2c([nH]c3ccccc32)c(=O)n1CCN1CCN(c2ccc(Cl)cc2)CC1` has a Ki [1] of at least 10 µM, a Ki [2] of over 100 µM and a Ki [3] of over 100 µM. For the same molecule, the Ki [4] was over 100 µM.

For `O=c1[nH]c2c([nH]c3ccccc32)c(=O)n1CCN1CCOCC1`, the Ki [5] was over 100 µM.

With `CCOC(=O)N1CCN(CCn2c(=O)[nH]c3c([nH]c4ccccc43)c2=O)CC1` the Ki [5] was over 100 µM.

Work on `O=c1[nH]c2c([nH]c3ccccc32)c(=O)n1CCN1CCCC1` yielded a Ki [5] of over 100 µM.

Molecule `COc1ccccc1N1CCN(CCCn2c(=O)[nH]c3c([nH]c4ccccc43)c2=O)CC1` has a Ki [1] of 0.013 µM, a Ki [2] of 0.055 µM and a Ki [3] of 1.18 µM. It also gave a Ki [4] of 0.308 µM.

For `O=c1[nH]c2c([nH]c3ccccc32)c(=O)n1CCN1CCCCC1`, the Ki [5] was over 100 µM.

`O=c1[nH]c2c([nH]c3ccccc32)c(=O)n1CCN1CCN(c2ccccc2Cl)CC1` was tested, and the Ki [1] was 0.00053 µM, the Ki [2] was over 100 µM and the Ki [3] was over 100 µM. The Ki [4] was over 100 µM.

`CCN(CC)CCCn1c(=O)[nH]c2c([nH]c3ccccc32)c1=O` showed a Ki [5] of over 100 µM.

`O=c1[nH]c2c([nH]c3ccccc32)c(=O)n1CCN1CCNCC1` gave a Ki [1] of over 100 µM.

In the case of `COc1ccccc1N1CCNCC1`, the Ki [5] is reported as 3.51 µM and the Ki [4] is reported as 0.281 µM.

In the case of `Clc1ccccc1N1CCNCC1`, the Ki [6] is reported as 0.226 µM and the Ki [5] is reported as 0.71 µM.
